# Screening results from PubChem.
# In the library only some 3% were active in any assay of this set; here they are far more common.
# Kir21 inh: inhibitors of mouse Kir2.1 inward-rectifier potassium channel | Inward rectifier potassium channel 2 (Mus musculus), P35561 | HEK293-Kir2.1, FluxOR thallium flux fluorescence; stronger effect = lower value | B-score at 10 µM | hit rate 0.85% among 310,000 | AID 1672, 2009;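 active = fluorescence ratio B-score at or below minus 3 SD of library scores, with starting-brightness B-score within 2 SD, cut at about -4.2 in these data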;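 also: channel flux triggered by added potassium and thallium sulfate stimulus; B-score of peak minus minimum fluorescence over baseline after thallium stimulus; more negative B-score means stronger Kir2.1 block with less thallium influx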
# TRPC4 potent: positive allosteric modulators of TRPC4, primary screen, cell-based, mouse TRPC4beta, HEK293 mu-opioid, Fluo-4 calcium. Short transient receptor potential channel 4 (Mus musculus), Q9QUQ5. DAMGO EC20, Fluo-4 Ca2+ flux; stronger effect = higher value. B-score at 10 µM. hit rate 0.42% among 310,000;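 active = B-score of calcium response area above 5 SD of library B-scores, with initial fluorescence ratio within 5 SD of library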;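 also: B-score of integrated fluorescence ratio over time as area under calcium response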
# TRPC4 block: inhibitors of mouse TRPC4 channel, primary screen, Fluo4 calcium, HEK293 TRPC4beta/mu-opioid cells | Short transient receptor potential channel 4 (Mus musculus), Q9QUQ5 | DAMGO-evoked Fluo4 calcium flux; stronger effect = lower value | B-score at 10 µM | hit rate 0.39% among 300,000 | AID 2247, 2010;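 active = B-score over 3 SD under the library average, no early fluorescence shift, positive overall ratio signal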
#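 Test system – stable TRPC4beta/mu-opioid receptor HEK293 cells · Probe or stimulus – DAMGO, a submaximal dose followed by a maximal one · Dosing – one concentration per compound · Signal – Fluo4 calcium fluorescence by kinetic imaging, 5 s 1 Hz baseline · Evaluation – per-well B score of integrated baseline-normalized Fluo4 ratio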
# TRPC4 act: activators of mouse TRPC4 channel, primary screen, Fluo4 calcium, HEK293 TRPC4beta/mu-opioid cells; Short transient receptor potential channel 4 (Mus musculus), Q9QUQ5; Fluo4 calcium fluorescence; stronger effect = higher value; B-score at 10 µM; hit rate 0.49% among 310,000;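 active = B-score above 5 SD of library B-scores, and initial fluorescence ratio not above library mean plus 5 SD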;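 also: positive B-score marks a calcium rise read as TRPC4 activation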
#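 Incubation: 45 min room-temperature Fluo4 loading, 110 s read / System: HEK293 cells stably co-expressing mouse TRPC4beta and mu-opioid receptor / Signal: Fluo4 fluorescence, kinetic / Control set: buffer (low) and maximal DAMGO (high) / Measure: integrated baseline-normalised fluorescence ratio, converted to per-well B score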
# TRPC6 activator: mouse TRPC6 channel activators, primary screen, cell-based, HEK293, membrane potential dye. Short transient receptor potential channel 6 (Mus musculus), Q61143. HEK293-TRPC6 membrane potential dye fluorescence; stronger effect = higher value. B-score at 10 µM. hit rate 0.13% among 310,000. AID 2550, 2010;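 active = B-score of the integrated fluorescence ratio above library mean plus 3 SD, and starting fluorescence ratio within library mean plus 5 SD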;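 also: higher score means more depolarization so channel activation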
# Target sequence (Q61143 whole entry, looked up): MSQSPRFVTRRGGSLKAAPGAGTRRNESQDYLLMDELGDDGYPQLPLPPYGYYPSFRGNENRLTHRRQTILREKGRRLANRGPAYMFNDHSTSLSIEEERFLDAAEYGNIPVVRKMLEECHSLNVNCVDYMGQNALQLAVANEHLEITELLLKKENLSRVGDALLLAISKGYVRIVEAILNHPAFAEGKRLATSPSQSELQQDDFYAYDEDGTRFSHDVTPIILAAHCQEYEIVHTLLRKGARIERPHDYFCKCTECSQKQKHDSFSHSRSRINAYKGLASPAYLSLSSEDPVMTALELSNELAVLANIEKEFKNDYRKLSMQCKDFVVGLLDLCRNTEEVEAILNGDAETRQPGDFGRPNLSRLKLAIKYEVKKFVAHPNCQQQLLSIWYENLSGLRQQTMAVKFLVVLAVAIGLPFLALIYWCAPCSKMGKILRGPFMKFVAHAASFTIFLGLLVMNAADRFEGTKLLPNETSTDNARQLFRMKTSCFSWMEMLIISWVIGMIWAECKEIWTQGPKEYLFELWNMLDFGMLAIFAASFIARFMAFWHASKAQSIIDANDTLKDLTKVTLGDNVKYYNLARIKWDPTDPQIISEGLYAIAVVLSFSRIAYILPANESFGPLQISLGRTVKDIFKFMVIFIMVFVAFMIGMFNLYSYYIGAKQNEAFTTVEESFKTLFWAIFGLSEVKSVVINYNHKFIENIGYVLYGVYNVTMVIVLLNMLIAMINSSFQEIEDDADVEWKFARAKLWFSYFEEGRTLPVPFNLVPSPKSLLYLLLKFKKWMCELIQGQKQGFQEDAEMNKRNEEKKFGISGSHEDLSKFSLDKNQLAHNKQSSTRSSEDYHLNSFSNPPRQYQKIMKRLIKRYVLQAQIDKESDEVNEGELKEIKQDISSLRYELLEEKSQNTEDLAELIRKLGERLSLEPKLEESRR
# TRPC6 inhibitor: mouse TRPC6 channel inhibitors, primary screen, cell-based, HEK293, membrane potential dye | ACh-evoked depolarization; stronger effect = lower value | Short transient receptor potential channel 6 (Mus musculus), Q61143 | B-score at 10 µM | hit rate 1.1% among 310,000 | AID 2553, 2010;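 active = B-score under library mean minus 3 SD, initial fluorescence not abnormally high, positive integrated signal ratio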;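 also: B-score derived from integrated fluorescence ratio over the kinetic read; more negative B-score means stronger inhibition of depolarization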
# Numbers without * were called inactive; i = inactive.
SMILES,Kir21 inh,TRPC4 potent,TRPC4 block,TRPC4 act,TRPC6 activator,TRPC6 inhibitor
COc1ccc(CNC(=O)c2csc(Cc3ccc(OC)cc3)n2)cc1,-11*,i,i,i,i,i
Cc1cc(C(=O)NCC(c2ccco2)N(C)C)ccc1[N+](=O)[O-] (stereo unspecified),0.88,i,i,71*,i,i
Cc1ccn2c(CNCCCn3cccn3)c(C(=O)N3CCCCCC3)nc2c1,1.19,i,-7*,i,i,i
CC(C)CNC(=S)Nc1ccc(S(N)(=O)=O)cc1,0.31,i,i,i,i,i
O=C(c1nnsc1S(=O)c1ccc(Cl)cc1)N1CCOCC1 (stereo unspecified),-7.05*,i,i,i,i,i
CCn1cc(CN2CCc3c([nH]c4ccccc34)C2c2cccc(OC)c2)c(C)n1 (stereo unspecified),0.58,i,i,i,i,i
O=C(CCC1CCCN(C(=O)c2ccccc2Cl)C1)N1CCN(c2ccccn2)CC1 (stereo unspecified),-0.01,i,i,i,i,i
Cc1cc(C)c2nc(N3CCCN(C(=O)c4cnccn4)CC3)c(C#N)cc2c1,-4.97*,i,i,i,i,i
CCCn1c(SCC(=O)c2cc(C)n(-c3ccc4c(c3)OCO4)c2C)n[nH]c1=O,-6.7*,i,i,i,i,i
Cc1ccc2cc(C)c3nnc(SCC(=O)c4cccs4)n3c2c1C,-5.11*,i,i,i,i,i
N=c1c(C(=O)NCc2ccc3c(c2)OCO3)cc2c(=O)n3ccccc3nc2n1CC1CCCO1 (stereo unspecified),0.58,i,i,i,i,i
Cc1ccc(CN(C)C(=O)c2cc(COc3cccc(C(F)(F)F)c3)on2)o1,-4.56*,i,i,i,i,i
Cc1ccn(CCC(=O)NC2CC(C)(C)Cc3c2cnn3-c2ccccc2C)n1 (stereo unspecified),1.19,i,i,i,i,i
C/C(=N\NC(=S)NC(C)C)c1cccc([N+](=O)[O-])c1,-0.27,i,i,i,i,i
COc1cccc(OCCNCc2ccccc2)c1,-0.91,i,i,i,i,i
COc1ccc(NC(=O)c2c[nH]n3c(=O)cc(C4CCN(C(=O)OC(C)(C)C)CC4)nc23)cc1Cl,0.62,i,-7*,i,i,i
COc1ccc(CNC(=S)NCc2ccc(F)cc2)cc1,-2,i,i,i,i,i
CCn1c2ccccc2c2nnc(NN)nc21,2.48,15*,i,45*,i,i
CN(Cc1cn(C)nc1-c1ccc(Oc2ccccc2)cc1)Cc1cnc2ccccn12,-5.1*,i,i,i,i,i
CCOc1ccccc1NC(=O)CN(c1ccc(OC)cc1)S(=O)(=O)c1c(C)[nH]c(=O)[nH]c1=O,1.18,20*,i,i,i,i
COc1cccc(CNC(=O)CCC2CCCN(c3cc(C)nc(N(C)C)n3)C2)c1 (stereo unspecified),-0.51,i,-6*,i,i,i
O=c1cc(CSc2nnc(COc3cccc4ccccc34)o2)c2ccccc2[nH]1,-0.47,i,i,i,i,i
O=C1/C(=C/c2ccc([N+](=O)[O-])cc2)C=C(c2ccccc2)N1c1ccccc1,1.33,i,i,i,i,i
COc1ccc(Nc2ncnc3ccc(C)cc23)cc1,-6.05*,i,i,i,i,i
CCC(=O)c1ccc(OCC(=O)Nc2cc(S(=O)(=O)N3CCCCC3)ccc2N2CCN(CC)CC2)cc1,0.15,i,i,i,i,i
SMILES,Kir21 inh,TRPC4 potent,TRPC4 block,TRPC4 act,TRPC6 activator,TRPC6 inhibitor
C[C@H]1COC2=C1C(=O)C(=O)c1c2ccc2c1CCCC2(C)C,-5.44*,i,i,i,i,i
O=C(CNC(=O)c1cccs1)NCC(=O)OCc1ccc(F)cc1,-0.56,i,i,i,i,i
CC(C)(C)SCCNC(=O)/C=C/c1cccc([N+](=O)[O-])c1,0.83,i,i,i,i,i
CCC(=O)n1nc(-c2cccnc2)nc1NCc1ccc(OC)cc1,-0.04,i,i,i,i,i
COc1ccc(C[C@H]2CN3C(=NC[C@@H]3Cc3ccc(O)cc3)N2C[C@H](C)NC(=O)c2ccc(C)c(Br)c2)cc1,-7.35*,i,i,i,i,i
CCCCN(C(=O)c1cccc2c(=O)c(C)c(-c3ccccc3)oc12)c1ccccc1,0,32*,i,i,i,i
Cc1ccccc1OCCC(=O)OCC(=O)N(C)c1c(N)n(Cc2ccccc2)c(=O)[nH]c1=O,-0.15,i,i,i,i,i
O=C1CNC(=S)N1C1CCCCCC1,-5.61*,i,i,i,i,i
CCOCc1cn(CC(=O)c2ccc(Cl)cc2)c(C)nc1=N,0.04,i,-8*,i,i,i
CC(C(=O)NCc1ccc(F)cc1)c1ccc([N+](=O)[O-])cc1 (stereo unspecified),-0.53,i,i,i,i,i
Cc1coc2cc3oc(=O)c(Cc4ccccc4)c(C)c3cc12,1.08,i,i,i,i,i
CCNc1nc(NC(C)(C)C)nc(N2CCCC2)n1,0.29,i,-8*,i,i,i
CN(CCOc1ccc(Cl)cc1)CC(O)c1ccccc1 (stereo unspecified),0.02,i,i,126*,i,i
Cc1ccc(-c2csc(NC(=O)c3ccc(F)cc3)c2C(=O)O)cc1,-0.09,i,i,i,i,i
N=C1C(c2ccccc2)=C(O)CN1c1cccc(S(=O)(=O)NCc2ccco2)c1,0.31,i,i,i,i,i
COC(=O)c1sccc1NC(=S)N1CCCC(C)C1 (stereo unspecified),0.74,i,i,i,i,i
